Data as given in ChEMBL document CHEMBL3872205, “Design, synthesis and evaluation of novel potent angiotensin II receptor 1 antagonists” (Eur J Med Chem, 2016).

Experiments:
[1] = AUC (0 to 72 hrs) in Wistar rat brain at 10 mg/kg, po by HPLC analysis; format: ADME, organism-based; set-up: time < 72 hr, dose 10 mg/kg, route oral
In short: (§1)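 Wistar rats (180 ± 20 g) were dosed orally at 10, 15 or 30 mg/kg. Heart, liver, spleen, lung, kidney and brain were collected at 0–72 h (n = 6 per point). Tissue was rinsed, blotted and homogenized in saline (0.25 g/1 mL), then spun at 10,000 × g. Supernatant was methanol-extracted, dried under nitrogen at 50 °C, reconstituted in methanol and run on C18 HPLC (acetonitrile 60%/water 40%, 1.0 mL/min).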

Mus musculus = assay: Toxicity in ICR mouse assessed as change in body weight at 1200 mg/kg, po after 2 weeks; format: organism-based; settings: in vivo, 336 h
[2] = MRT (0 to infinity) in Wistar rat plasma at 15 mg/kg, po by HPLC analysis; format: ADME, organism-based
In short: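 Male Wistar rats (180 ± 20 g), 6 per dose group, each given a single oral dose. Blood was drawn by retro-orbital puncture into heparin at predose and at 0.5, 1, 2, 4, 6, 8, 12, 24, 48 and 72 h, then spun at 4000 × g and 4 °C. Plasma with internal standard was acetonitrile-precipitated, filtered and run on reverse-phase C18 HPLC (0.02 mol/L KH2PO4 55% / acetonitrile 45%, 1.0 mL/min). Calibration standards were 0.1–10 µg/mL, fitted by peak-height ratio with 1/conc² weighting.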

[3] = Tmax in Wistar rat Heart at 30 mg/kg, po by HPLC analysis; format: ADME, organism-based
In short: (§2)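 Male Wistar rats (180 ± 20 g) received a single oral dose of 10, 15 or 30 mg/kg. Tissues were collected at 0, 0.5, 1, 2, 4, 6, 8, 12, 24, 48 and 72 h (n = 6 per point). Samples of 0.25 g were rinsed, then homogenized in saline (0.25 g/1 mL) and centrifuged at 10,000 × g. Supernatant was methanol-extracted, dried under nitrogen at 50 °C and reconstituted in methanol. Analysis was by C18 HPLC (acetonitrile 60% / water 40%, 1.0 mL/min).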

[4] = AUC (0 to infinity) in Wistar rat kidney at 30 mg/kg, po by HPLC analysis; format: ADME, organism-based; set-up: dose 30 mg/kg, route oral, time infinity; in short: as §1
[5] = Half life in Wistar rat lung at 10 mg/kg, po by HPLC analysis; format: ADME, organism-based
In short: (§3)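 Tissue distribution in male Wistar rats given oral 10, 15 or 30 mg/kg; heart, liver, spleen, lung, kidney and brain collected predose and 0.5–72 h post-dose (n = 6 per time). Tissue rinsed in saline, homogenised 0.25 g/1 mL saline, methanol extraction, dried under nitrogen, reconstituted in methanol. Analysis by reverse-phase C18 HPLC, acetonitrile/water 60:40, 1.0 mL/min, ambient temperature.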

[6] = Tmax in Wistar rat Heart at 10 mg/kg, po by HPLC analysis; format: ADME, organism-based; in short: as §2
[7] = MRT (0 to infinity) in Wistar rat lung at 10 mg/kg, po by HPLC analysis; format: ADME, organism-based; in short: as §2
[8] = MRT (0 to infinity) in Wistar rat Heart at 15 mg/kg, po by HPLC analysis; format: ADME, organism-based; in short: as §2
[9] = Half life in Wistar rat spleen at 10 mg/kg, po by HPLC analysis; format: ADME, organism-based; in short: as §3
[10] = Tmax in Wistar rat lung at 10 mg/kg, po by HPLC analysis; format: ADME, organism-based; in short: as §2
[11] = AUC (0 to infinity) in Wistar rat brain at 30 mg/kg, po by HPLC analysis; format: ADME, organism-based; set-up: dose 30 mg/kg, route oral, time infinity; in short: as §1
[12] = AUC (0 to 72 hrs) in Wistar rat Heart at 15 mg/kg, po by HPLC analysis; format: ADME, organism-based; set-up: time < 72 hr, dose 15 mg/kg, route oral; in short: as §1
[13] = MRT (0 to infinity) in Wistar rat Heart at 30 mg/kg, po by HPLC analysis; format: ADME, organism-based; in short: as §2
[14] = Toxicity in ICR mouse assessed as mortality at 2929.69 mg/kg, ig after 2 weeks; format: organism-based; settings: in vivo, po
[15] = Displacement of 125I-Ang2 from AT1 receptor in SPF Sprague-Dawley rat vascular smooth muscle cell membranes after 150 mins by gamma counting method
In short: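 Primary aortic VSMCs from SPF Sprague-Dawley rats, obtained by explant culture in DMEM/10% FBS and identified by SM α-actin staining; passages 3–6. Whole cells (10^6/well) incubated with 125I-Ang II (diluted to 0.2 nM) and compound at final 10^-12–10^-6 M, 4 °C for 150 min. Washed, lysed in 0.1 M NaOH, γ-counted. IC50 from nonlinear fit of competition curves.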

[16] = Cmax in Wistar rat plasma at 15 mg/kg, po by HPLC analysis; format: ADME, organism-based; set-up: dose 15 mg/kg, route oral
[17] = MRT (0 to infinity) in Wistar rat kidney at 30 mg/kg, po by HPLC analysis; format: ADME, organism-based; in short: as §2
[18] = Tmax in Wistar rat lung at 30 mg/kg, po by HPLC analysis; format: ADME, organism-based; in short: as §2
[19] = Half life in Wistar rat brain at 10 mg/kg, po by HPLC analysis; format: ADME, organism-based; in short: as §3
[20] = MRT (0 to 72 hrs) in Wistar rat liver at 30 mg/kg, po by HPLC analysis; format: ADME, organism-based; in short: as §2
[21] = AUC (0 to infinity) in Wistar rat liver at 15 mg/kg, po by HPLC analysis; format: ADME, organism-based; set-up: dose 15 mg/kg, route oral, time infinity; in short: as §1
[22] = MRT (0 to 72 hrs) in Wistar rat brain at 30 mg/kg, po by HPLC analysis; format: ADME, organism-based; in short: as §3
[23] = AUC (0 to 72 hrs) in Wistar rat plasma at 10 mg/kg, po by HPLC analysis; format: ADME, organism-based; set-up: time < 72 hr, dose 10 mg/kg, route oral
In short: (§4)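 Male Wistar rats (180 ± 20 g, n = 6 per group) got one oral dose. Heparinized blood was taken by retro-orbital puncture before dosing and at 0.5–72 h. Plasma was spun at 4000 × g, 4 °C, 10 min, spiked with internal standard and protein-precipitated with acetonitrile. Analysis was reverse-phase C18 HPLC (0.02 mol/L KH2PO4 55%/acetonitrile 45%, 1.0 mL/min). Calibration used 0.1–10 µg/mL, peak-height ratio, weighting concentration^-2.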

[24] = Half life in Wistar rat lung at 30 mg/kg, po by HPLC analysis; format: ADME, organism-based; in short: as §3
[25] = MRT (0 to 72 hrs) in Wistar rat kidney at 10 mg/kg, po by HPLC analysis; format: ADME, organism-based; in short: as §3
[26] = Cmax in Wistar rat liver at 10 mg/kg, po by HPLC analysis; format: ADME, organism-based; set-up: dose 10 mg/kg, route oral; in short: as §3
[27] = Cmax in Wistar rat lung at 15 mg/kg, po by HPLC analysis; format: ADME, organism-based; set-up: dose 15 mg/kg, route oral; in short: as §3
[28] = AUC (0 to 72 hrs) in Wistar rat plasma at 15 mg/kg, po by HPLC analysis; format: ADME, organism-based; set-up: dose 15 mg/kg, time < 72 hr, route oral; in short: as §4
[29] = MRT (0 to infinity) in Wistar rat Heart at 10 mg/kg, po by HPLC analysis; format: ADME, organism-based; in short: as §2
[30] = AUC (0 to infinity) in Wistar rat plasma at 10 mg/kg, po by HPLC analysis; format: ADME, organism-based; set-up: dose 10 mg/kg, route oral, time infinity; in short: as §4
[31] = MRT (0 to infinity) in Wistar rat lung at 15 mg/kg, po by HPLC analysis; format: ADME, organism-based; in short: as §2
[32] = Toxicity in ICR mouse assessed as mortality at 1875 mg/kg, ig after 2 weeks; format: organism-based; settings: in vivo, po

Compound: CCCCC1=NC2(CCCC2)C(=O)N1Cc1ccc2c(ccn2-c2ccccc2-c2nnn[nH]2)c1
- AUC(0-t) at 72 h [1]: 346 ng·h/mL
- Activity (Mus musculus): Non-Toxic
- MRT inf [2]: 13.7 h
- Tmax [3]: 4.8 h
- AUC(0-inf) [4]: 29400 ng·h/mL
- half-life [5]: 3.04 h
- Tmax [6]: 4 h
- MRT inf [7]: 10.6 h
- MRT inf [8]: 23.9 h
- half-life [9]: 17.9 h
- Tmax [10]: 2 h
- AUC(0-inf) [11]: 1790 ng·h/mL
- AUC(0-t) at 72 h [12]: 5840 ng·h/mL
- MRT inf [13]: 28.1 h
- mortality at 336 h [14]: 100%
- IC50 [15]: 1.26 nM
- Ki [15]: 0.91 nM
- Cmax [16]: 2950 ng/mL
- MRT inf [17]: 24.1 h
- Tmax [18]: 2 h
- half-life [19]: 2.73 h
- MRT last [20]: 6.3 h
- AUC(0-inf) [21]: 23500 ng·h/mL
- MRT last [22]: 9.03 h
- AUC(0-t) at 72 h [23]: 6110 ng·h/mL
- half-life [24]: 2.35 h
- MRT last [25]: 21 h
- Cmax [26]: 721 ng/mL
- Cmax [27]: 369 ng/mL
- AUC(0-t) at 72 h [28]: 26500 ng·h/mL
- MRT inf [29]: 12 h
- AUC(0-inf) [30]: 6690 ng·h/mL
- MRT inf [31]: 3.64 h
- mortality at 336 h [32]: 60%
